The list is not random: actives were taken first. Their share in the collection is about 1.8%.
M4 ag: agonists of human muscarinic M4 receptor (CHRM4); P08173; CHO-K1 hM4/Gqi5, Fluo-8 calcium fluorescence; vehicle 0%, full acetylcholine response 100%; activation, % at 3 µM; 0.14% of 360,000 active; AID 624127;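 active = activation above the run mean over all test wells plus 3 SD, cut at about 32% in these data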;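 also: peak over basal fluorescence ratio per well then scaled between controls; 0% = DMSO wells and 100% = acetylcholine at EC100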
Target sequence (P08173 whole entry, looked up): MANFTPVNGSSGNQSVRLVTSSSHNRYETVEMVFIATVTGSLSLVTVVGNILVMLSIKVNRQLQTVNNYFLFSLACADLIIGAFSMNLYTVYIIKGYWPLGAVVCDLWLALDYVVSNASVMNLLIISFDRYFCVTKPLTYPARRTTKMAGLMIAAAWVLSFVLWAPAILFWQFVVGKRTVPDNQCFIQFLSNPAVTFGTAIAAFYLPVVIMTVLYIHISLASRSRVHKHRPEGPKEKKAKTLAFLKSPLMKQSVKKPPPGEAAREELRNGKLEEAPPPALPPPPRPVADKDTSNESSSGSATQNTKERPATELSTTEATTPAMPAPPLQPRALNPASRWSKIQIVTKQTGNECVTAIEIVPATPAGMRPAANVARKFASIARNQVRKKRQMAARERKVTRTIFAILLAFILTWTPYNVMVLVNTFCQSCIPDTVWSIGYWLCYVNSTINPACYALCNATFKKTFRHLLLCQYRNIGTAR
CHRM5 antagonist: CHRM5 antagonism in calcium assay; P08912; CHO-hM5 cells, Fluo-8 calcium fluorescence, ACh EC80; inhibition, % at 3 µM; 0.59% of 360,000 active; AID 624040;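 active = inhibition above a per-plate cutoff, the mean of that plate's test compounds plus 3 SD, cut at about 27% in these data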;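 also: 0% = acetylcholine EC80 with DMSO and 100% = DMSO without agonist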
M5 ag: CHRM5 agonism in calcium assay; P08912; CHO-K1 hM5 cells, Fluo-8 calcium fluorescence; 0% DMSO wells, 100% maximal acetylcholine response; activation, % at 3 µM; 0.19% of 360,000 active; AID 624037;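 active = activation above the run's mean over test compounds plus 3 SD, cut at about 23% in these data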;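 also: signal is peak over basal fluorescence ratio across the kinetic read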
CHRM4 antagonist: CHRM4 antagonism in calcium assay; P08173; CHO-hM4 cells, ACh EC80, Fluo-8 calcium fluorescence; inhibition, % at 3 µM; 0.73% of 360,000 active; AID 624125;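 active = inhibition above its plate's cutoff, the mean inhibition of sample wells plus 3 SD, cut at about 27% in these data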;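 also: 0% = acetylcholine EC80 with DMSO and 100% = DMSO without agonist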
CHRM5 PAM: potentiates acetylcholine response at human M5 receptor | activation, % at 3 µM | 0.3% of 360,000 active | CHO-K1 hM5, Fluo-8 calcium, ACh EC20 PAM; 0% = ACh EC20, 100% = ACh EC100 | P08912;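 active = activation above the run cutoff, the mean activation of all test compounds plus 3 SD, cut at about 18% in these data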
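System – CHO-K1 hM5 cells · Compound – 3 µM, single dose · Incubation – compound preincubation 140 s before EC20 acetylcholine addition · Technique – Fluo-8 calcium fluorescence · Measure – Max/basal fluorescence ratio as % of EC20–EC100 ACh window · Benchmarks – low control EC20 acetylcholine (0%), high control EC100 acetylcholine (100%) · Replication – singlicate, one well per test compound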
M4 PAM: CHRM4 positive allosteric modulation; P08173; CHO-K1 hM4/Gqi5, Fluo-8 calcium fluorescence, ACh EC20; 0% = ACh EC20, 100% = maximal ACh; activation, % at 3 µM; 0.4% of 360,000 active;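 active = activation above its plate's cutoff, the mean activation of sample wells plus 3 SD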
Starred values were filed as active, the others as inactive; ! = not active in a repeat.

SMILES | M4 ag | CHRM5 antagonist | M5 ag | CHRM4 antagonist | CHRM5 PAM | M4 PAM
Cc1cccc(NCC(=O)N/N=C\c2c[nH]c3ccccc23)c1 | 4 | 11 | -6 | 28* | -8 | -11
c1ccc(CNc2nc(NCc3ccccc3)c3ccccc3n2)cc1 | 45* | 39* | 10 | 49* | -21 | -17
C#CCNC(=O)C[C@@H]1C[C@@]2(C(=O)OC)CCCCC=C2N(Cc2ccco2)C1=O | 1 | -17 | 7 | -2 | 14 | 6
Cc1ccc(S(=O)(=O)N2CCN(C(=O)C3CCN(c4ncnc5sc(C)c(C)c45)CC3)CC2)c(C)c1 | 3 | 0 | 3 | -4 | 5 | 26*
COc1ccc(C)cc1S(=O)(=O)N(C)CC(=O)NCc1ccncc1 | 1 | 5 | -2 | -13 | -1 | -5
COc1ccc(C(=O)/C=C2\Sc3ccccc3N2C)cc1 | 1 | 1 | -4 | -2 | 6 | 5
NC(c1csc(NC(=O)Nc2cccc(Cl)c2)n1)C1CCCCC1 (centres undefined) | 38* | 9 | 4 | 39* | 6 | 1
COc1ccccc1C(CNC(=O)C(CCSC)NC(=O)c1ccccc1Cl)N1CCCC1 (centres undefined) | 1 | 5 | -8 | -20 | -4 | -2
CC1CCN(S(=O)(=O)c2ccc(NC(=O)c3ccncc3)cc2)CC1 | 11 | -4 | 2 | -2 | -4 | -11
COCCCNc1nc(N)c([N+](=O)[O-])c(Nc2cc(OC)ccc2OC)n1 | 11 | 5 | 36* | -17 | 8 | 2
c1ccc(Cc2noc(CN3CCCN(C4Cc5ccccc5C4)CC3)n2)cc1 | 15 | 32* | -12 | 51* | -31 | -28
Cc1cccc(N(CC(=O)N/N=C/c2cc([N+](=O)[O-])ccc2Cl)S(C)(=O)=O)c1C | 0 | 2 | -1 | -6 | -1 | -1
CC[C@H](C)[C@H](NC(N)=O)C(=O)Nc1ccc(S(=O)(=O)NC(C)C)cc1 | 1 | -1 | -5 | 30* | 6 | -5
CC(C)Oc1ccc(F)cc1-c1cc(C(=O)Nc2ccc(C(C)(C)C)cc2)[nH]n1 | 1 | 0 | 1 | -4 | -3 | -5
Cc1cc([N+](=O)[O-])nn1CC(=O)N/N=C/c1ccccc1O | 0 | 2 | 1 | 0 | 1 | -9
Cc1ccc(S(=O)(=O)c2ccc([N+](=O)[O-])o2)cc1 | 0 | 19 | -8 | 36* | -1 | -5
CCN(Cc1ccccc1)C(=O)c1ccc(C(=O)N(CC)Cc2ccccc2)cc1 | 5 | 28* | -3 | 9 | -9 | -6
C1=CN2CCC1C(c1ccccc1)C2 (centres undefined) | 3 | 74* | 3 | 36* | -15 | -11
O=[N+]([O-])c1ccc(CN2CCSCC2)cc1 | 1 | -11 | 2 | -12 | 22* | 4
O=C(C1=C[C@@H](C2CC2)C[C@@H](OCCCCO)O1)N1CCN(Cc2ccc3c(c2)OCO3)CC1 | 3 | 7 | 3 | -9 | 4 | -1
Cc1ccc(Cn2c(SCCN3CCCCC3)nc3c2c(=O)n(C)c(=O)n3C)cc1 | 0 | -4 | -7 | -2 | 0 | -1
Cc1ccc(Cl)cc1N1CCN(C(=O)C2CCN(S(=O)(=O)c3cccnc3)CC2)CC1 | 17 | 11 | 9 | 7 | -10 | 0
Cc1ccc(Nc2ncc3c(n2)CC(c2ccco2)CC3=O)c(C)c1 (centres undefined) | 0 | -4 | -2 | 1 | 5 | 29*
CCOc1ccc(NC(=O)CN(C)C(=O)C2CC(=O)N(Cc3ccco3)C2)cc1OCC (centres undefined) | 1 | -1 | -2 | -8 | -1 | 6
COC(=O)c1cn(NC(=O)c2cc(OC)cc(OC)c2)c(=O)c2ccccc12 | 2 | 0 | -3 | 4 | -6 | 10
SMILES | M4 ag | CHRM5 antagonist | M5 ag | CHRM4 antagonist | CHRM5 PAM | M4 PAM
Cc1csc2ncnc(N3CCN(S(=O)(=O)c4cccc(C(F)(F)F)c4)CC3)c12 | 14 | 44* | 1 | 26 | -18 | -13
CCc1cc(C(=O)NCC(C)(C)N2CCOCC2)sc1C | 0 | -2 | -4 | -3 | 6 | 3
CN1C(=O)C(O)(CC(=O)c2ccncc2)c2ccccc21 (centres undefined) | 2 | -6 | -1 | -9 | 17 | 19*
C=C(C)Cn1c2ccc(NC(=O)CCc3cccc(Cl)c3)cc2c(=O)n1C | 2 | 4 | -1 | -5 | -2 | -3
Cc1cc(=O)[nH]c2c1c(-c1ccccc1)nn2C | 0 | -5 | -1 | 100* | 7 | -16
CCN(CC)CCNC(=O)c1ccc(NC(=O)c2cccc(S(=O)(=O)N3CCc4ccccc43)c2)cc1 | 0 | 83* | -8 | 61* | -31 | -17
O=C(Nc1ccccc1O)c1ccc2c(c1)C(=O)N(c1ccccc1)C2=O | 0 | 6 | 2 | 3 | 0 | 4
CC(=O)Nc1ccc(S(=O)(=O)NC2=C(N3CCN(Cc4ccccc4)CC3)C(=O)c3ccccc3C2=O)cc1 | 13 | 19 | -2 | 31*! | -9 | 0
Cc1nn(-c2cc(N3CCNCC3)ccc2[N+](=O)[O-])c(=O)c2ccccc12 | 1 | -4 | -7 | 0 | 19* | 2
COc1ccc(NC(=O)NC2CCCCCCC2)cc1OC | 3 | -2 | -1 | 4 | 22* | 17
CCOC(=O)N1CCC(NC(=S)Nc2ccc3nc(N4CCN(CC)CC4)cc(C)c3c2)CC1 | -2 | 3 | 0 | 37* | 1 | -31
C=C1CC(Cn2cc(Br)c(=O)[nH]c2=O)(c2ccc(-c3ccccc3)cc2)OC1=O (centres undefined) | 6 | 4 | -3 | 46* | -22 | -7
CCCCCC[n+]1ccccc1/C=C/c1ccc(N(C)C)cc1 | 33* | 64* | 42* | 49* | -21 | -17
COc1ccc(CNC(=O)CN2C(=O)COc3ccc(S(=O)(=O)N4CCCCC4)cc32)cc1 | 2 | 19 | -5 | 5 | -7 | -7
CCc1nnc(NC(=O)CN2CCN(Cc3ccc(F)cc3)CC2)s1 | 1 | 0 | 3 | -7 | 4 | -3
O=C(COC(=O)c1ccccc1NS(=O)(=O)c1ccc(Cl)cc1)NCc1ccccc1 | 2 | -10 | 0 | 0 | 10 | 21*
Cc1ccc(C(O)(CCN2CCCCC2)c2ccccc2)cc1 (centres undefined) | 2 | 96* | -8 | 93* | -21 | -17
OCCC1CN(Cc2c(F)cccc2Cl)CCN1C1CCCCC1 (centres undefined) | 0 | -4 | -9 | 5 | 11 | -26

Screening data deposited in PubChem BioAssay by The Scripps Research Institute Molecular Screening Center.
